Assay results: PMC6118327 (Biochimica et biophysica acta. Biomembranes, 2017)
Changes are numbered by the printed parent chain. Blank lines part the entries; values can stand above or below the molecule they belong to.

Experiments:
mUCP3 [1] = molecular target: T1, mUCP3 (Mus musculus, UniProt P56501); type: biochemical; settings: for dependence of mUCP3 inhibition on AA concentration: 10 vs 15 mol% AA, 1 mM ATP, 2 mM ADP, 5 mM AMP
T1 sequence (P56501 1-308): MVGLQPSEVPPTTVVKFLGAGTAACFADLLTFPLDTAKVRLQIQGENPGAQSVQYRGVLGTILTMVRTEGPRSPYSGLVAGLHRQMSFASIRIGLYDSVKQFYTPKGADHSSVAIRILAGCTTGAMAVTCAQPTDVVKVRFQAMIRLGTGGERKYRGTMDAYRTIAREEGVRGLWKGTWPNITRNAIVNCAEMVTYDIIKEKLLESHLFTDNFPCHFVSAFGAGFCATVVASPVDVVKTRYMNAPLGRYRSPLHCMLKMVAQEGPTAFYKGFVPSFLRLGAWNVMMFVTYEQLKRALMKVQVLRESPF
Summary of the method: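 Recombinant mouse protein reconstituted into DOPC/DOPE/CL (45:45:10) liposomes. Bilayers formed at 1.5 mg/ml lipid, 6 μg protein/mg lipid, AA 10 or 15 mol%. Run in 50 mM Na₂SO₄/10 mM MES/10 mM Tris/0.6 mM EGTA, pH 7.35, 32°C. I/V recorded −50 to +50 mV, including with 2 mM ATP. G from linear fit at 0 mV gives relative conductance. IC50 and maximum inhibition come from a four-parameter logistic fit. AA-dependence tested at 1 mM ATP, 2 mM ADP, 5 mM AMP. Mean ± SD, ≥3 experiments.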

mUCP1 [2] = molecular target: T2, mUCP1 (Mus musculus, UniProt P12242); type: biochemical; settings: for maximum inhibition of mUCP1 / extent of inhibition at high PN concentration: 15 mol% AA; for extent of inhibition at high PN concentration: DOPC/DOPE/CL membranes, pH 7.35, 32°C
T2 sequence (P12242 1-307): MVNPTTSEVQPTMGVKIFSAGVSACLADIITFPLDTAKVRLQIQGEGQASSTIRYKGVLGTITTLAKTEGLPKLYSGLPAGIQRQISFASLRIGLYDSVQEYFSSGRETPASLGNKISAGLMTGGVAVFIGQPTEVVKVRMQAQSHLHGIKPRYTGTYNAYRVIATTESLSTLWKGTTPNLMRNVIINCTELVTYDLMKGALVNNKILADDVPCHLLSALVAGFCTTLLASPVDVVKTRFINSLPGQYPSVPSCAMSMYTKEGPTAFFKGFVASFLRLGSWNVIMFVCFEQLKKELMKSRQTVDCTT
Summary of the method: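 Inclusion-body mouse protein reconstituted into DOPC/DOPE/CL (45:45:10) proteoliposomes. Planar bilayers made at 1.5 mg/ml lipid, AA 10 or 15 mol% in the lipid solution, sulfate/MES/Tris/EGTA buffer pH 7.35, 32°C. I/V swept −50 to +50 mV; G at zero voltage from linear fit, normalised to AA-only and UCP+AA membranes. Titrations of nucleotides or phosphate fitted by four-parameter logistic for IC50 and maximum inhibition. AA comparison used 1 mM ATP, 2 mM ADP, 2 mM AMP. Mean ± SD, ≥3 experiments.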

mUCP3 [3] = molecular target: T1, mUCP3; experiment: AFM recognition imaging and force spectroscopy, PN-UCP bond lifetime; type: binding; settings: for change of UCP3-PN lifetime with AA concentration: 15 mol% vs 10 mol% AA; for lifetime of mUCP3-PN interaction: PN bound to AFM tip, supported EPL membranes, pH 7.35, 21°C
Summary of the method: (§1)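 Mouse protein from E. coli inclusion bodies, solubilised in 2% SLS and reconstituted into EPL liposomes. Proteoliposomes incubated 10 min on fresh mica to form supported bilayers. For AA competition, mixed with AA liposomes to 1 mg/ml final lipid. AFM tips carried EDA-ATP, -ADP or -AMP via PEG-acetal linker. Recognition imaging plus force spectroscopy run in 50 mM Na₂SO₄/10 mM MES/10 mM Tris/0.6 mM EGTA, pH 7.35, 21°C. Lifetimes from maximum-likelihood Bell-Evans fits; mean ± SD, ≥3 experiments.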

mUCP1 [4] = molecular target: T2, mUCP1; experiment: as above; type: binding; settings: for change of UCP1-PN lifetime with AA concentration: 15 mol% vs 10 mol% AA; for lifetime of mUCP1-PN interaction: PN bound to AFM tip, supported EPL membranes, pH 7.35, 21°C
Summary of the method: as §1

mUCP3R84Q = molecular target: T3, mUCP3R84Q (Mus musculus, UniProt P56501, R84Q); experiment: Relative conductance of UCP3 mutant in planar bilayer membranes; type: biochemical; settings: 2 mM ATP, 4 mM ADP or 8 mM AMP; 15 mol% AA
T3 sequence (P56501 1-308 R84Q): T1 sequence (P56501 1-308) with R84Q
Summary of the method: (§2)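 Arginine point mutants made by site-directed mutagenesis, expressed in E. coli Rosetta and reconstituted like wild type. Planar DOPC/DOPE/CL (45:45:10) bilayers carried 15 mol% AA; buffer pH 7.35, 32°C. Relative conductance compared with wild type after nucleotide addition: UCP1 mutants 5 mM ATP, ADP or AMP; UCP3 mutant 2 mM ATP, 4 mM ADP or 8 mM AMP. Mean ± SD, ≥3 experiments.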

mUCP1R183T = molecular target: T4, mUCP1R183T (Mus musculus, UniProt P12242, R183T); experiment: Relative conductance of UCP1 mutant in planar bilayer membranes; type: biochemical; settings: PN 5 mM; 15 mol% AA
T4 sequence (P12242 1-307 R183T): T2 sequence (P12242 1-307) with R183T
Summary of the method: as §2

mUCP1 R84Q = molecular target: T5, mUCP1 R84Q (Mus musculus, UniProt P12242, R84Q); experiment: as above; type: biochemical; settings: PN 5 mM; 15 mol% AA
T5 sequence (P12242 1-307 R84Q): T2 sequence (P12242 1-307) with R84Q
Summary of the method: as §2

mUCP1R277L = molecular target: T6, mUCP1R277L (Mus musculus, UniProt P12242, R277L); experiment: as above; type: biochemical; settings: PN 5 mM; 15 mol% AA
T6 sequence (P12242 1-307 R277L): T2 sequence (P12242 1-307) with R277L
Summary of the method: as §2

mUCP3 [5] = molecular target: T1, mUCP3; type: biochemical; settings: membrane reconstituted with AA and mUCP3, pH gradient; seven independent experiments
[6] = lower FFA concentrations vs 15 mol% AA
[7] = DOPC/DOPE/CL membranes, 15 mol% AA, pH 7.35, 32°C

Molecule: Nc1ncnc2c1ncn2[C@@H]1O[C@H](COP(=O)(O)OP(=O)(O)O)[C@@H](O)[C@H]1O [ADP]
dependence of mUCP3 inhibition on AA concentration (mUCP3 [1]): less
maximum inhibition of mUCP1 (mUCP1 [2]): lower than 100%
extent of inhibition at high PN concentration (mUCP1 [2]): partially inhibit
change in maximum inhibition of mUCP1 at lower FFA concentration (mUCP1 [2]; [6]): No change
effect of FFA concentration on IC50 of mUCP1 inhibition (mUCP1 [2]; [6]): affected
change of UCP3-PN lifetime with AA concentration (mUCP3 [3]): not significant
lifetime of mUCP3-PN interaction (mUCP3 [3]): 0.56 s
change of UCP1-PN lifetime with AA concentration (mUCP1 [4]): significantly increased
lifetime of mUCP1-PN interaction (mUCP1 [4]): 0.75 s
inhibition of mutant compared to wild type mUCP3 (mUCP3R84Q): decreased the strength
inhibition of mutant compared to mUCP1 wt (mUCP1R183T): impaired inhibition
inhibition of mutant compared to mUCP1 wt (mUCP1 R84Q): did not affect

Molecule: Nc1ncnc2c1ncn2[C@@H]1O[C@H](COP(=O)(O)O)[C@@H](O)[C@H]1O [AMP]
extent of inhibition at high inhibitor concentration (mUCP3 [1]; [7]): fully inhibit
maximum inhibition of mUCP1 (mUCP1 [2]): lower than 100%
extent of inhibition at high PN concentration (mUCP1 [2]): partially inhibit
change of UCP3-PN lifetime with AA concentration (mUCP3 [3]): unaffected
lifetime of mUCP3-PN interaction (mUCP3 [3]): 0.13 s
change of UCP1-PN lifetime with AA concentration (mUCP1 [4]): unaffected
lifetime of mUCP1-PN interaction (mUCP1 [4]): 0.16 s
inhibition of mutant compared to wild type mUCP3 (mUCP3R84Q): did not affect
inhibition of mutant compared to mUCP1 wt (mUCP1R277L): no longer able to inhibit
inhibition of mutant compared to mUCP1 wt (mUCP1 R84Q): did not affect

Next, values leading:

current I and total membrane conductance G after addition of inhibitor (mUCP3 [1]; 2 mM ATP, 15 mol% AA): decreased
dependence of mUCP3 inhibition on AA concentration (mUCP3 [1]): higher at lower AA concentration
PN concentration at which maximum inhibition is achieved (mUCP3 [1]; [7]): approx. 4 mM
change of UCP3-PN lifetime with AA concentration (mUCP3 [3]): significantly increased
lifetime of mUCP3-PN interaction (mUCP3 [3]): 1.33 s
change of UCP1-PN lifetime with AA concentration (mUCP1 [4]): significantly increased
lifetime of mUCP1-PN interaction (mUCP1 [4]): 1.12 s
inhibition of mutant compared to wild type mUCP3 (mUCP3R84Q): decreased the strength
inhibition of mutant compared to mUCP1 wt (mUCP1R277L): similarly reduced
inhibition of mutant compared to mUCP1 wt (mUCP1R183T): similarly reduced
inhibition of mutant compared to mUCP1 wt (mUCP1 R84Q): similarly reduced
Molecule: Nc1ncnc2c1ncn2[C@@H]1O[C@H](COP(=O)(O)OP(=O)(O)OP(=O)(O)O)[C@@H](O)[C@H]1O [ATP]

membrane total conductance after addition of α-cyclodextrin (mUCP3 [1]; extraction of FA from the membrane): decrease of membrane total conductance
Molecule: OC[C@H]1O[C@@H]2O[C@H]3[C@H](O)[C@@H](O)[C@@H](O[C@H]4[C@H](O)[C@@H](O)[C@@H](O[C@H]5[C@H](O)[C@@H](O)[C@@H](O[C@H]6[C@H](O)[C@@H](O)[C@@H](O[C@H]7[C@H](O)[C@@H](O)[C@@H](O[C@H]1[C@H](O)[C@H]2O)O[C@@H]7CO)O[C@@H]6CO)O[C@@H]5CO)O[C@@H]4CO)O[C@@H]3CO [α-cyclodextrin, alpha-cyclodextrin]

proton transport rate κ (mUCP3 [5]): 2.56 ± 0.79 s⁻¹
B1: mUCP3: recombinant mouse uncoupling protein 3 reconstituted in planar lipid membranes (protein, UniProt P56501 1-308, looked up)
Putative mitochondrial …: T1 sequence (P56501 1-308)
